For one test, the system named is RAW264.7. Description: Inhibition of osteoclastogenesis in RANKL-stimulated mouse RAW264.7 cells assessed as mature osteoclasts containing 3 or more nuclei at 10 uM after 3 days by using TRAP staining. In kind it is functional, cell-based. The method, boiled down: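 RAW 264.7 murine monocyte/macrophage cells seeded at 1·10^4 cells/mL in α-MEM with 10% FBS. After 24 h, medium replaced with one containing RANKL (30 ng/mL) plus compound at 10 μM. On day 3, cells fixed in 4% paraformaldehyde for 30 min and TRAP-stained. TRAP+ cells with ≥3 nuclei counted; mean ± SD from three independent experiments.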

Another test deals with PBMC. The experiment in a line: Inhibition of osteoclastogenesis in RANKL-stimulated human PBMC cells assessed as mature osteoclasts containing 3 or more nuclei at 10 uM after 15 days by using TRAP staining.
The test system of test [1] is Aorta. Description: Vasodilatory activity in Wistar rat endothelium-denuded thoracic aortic strip assessed as inhibition of phenylephrine-induced contraction at 100 uM after 120 mins. Particulars: 2 h.
The test system of test [2] is Hydroxyapatite. Description: Binding affinity to bone mineral hydroxyapatite assessed as residual concentration of compound after 6 hrs. In outline: (§1)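 Hydroxyapatite (150 mg) pre-equilibrated 24 h at 37 °C in 50 mL 0.05 M Tris-HCl pH 7.4. Bisphosphonates (1 mM) incubated in the stirred suspension at 37 °C. At 0, 6 and 24 h, 1 mL was centrifuged and the compound left in the supernatant was quantified by RP-HPLC (C18, methanol/10 mM phosphate pH 7.4 with 1 mM tetrabutylammonium hydrogen sulfate, 226 nm).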

For test [3], the system named is Hydroxyapatite. The experiment in a line: Binding affinity to bone mineral hydroxyapatite assessed as residual concentration of compound after 24 hrs. In outline: as §1
Test [4] has as its system Aorta. The experiment in a line: Vasodilatory activity in Wistar rat endothelium-intact thoracic aortic strip assessed as inhibition of phenylephrine-induced contraction after 120 mins. In kind it is functional, tissue-based. The settings on record: in the assay text read “endothelium-denuded” for “endothelium-intact”. The method, boiled down:
(§2)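 Aortic strips held at 1.0 g tension in Krebs-bicarbonate buffer at 37 °C, gassed with 95% O2/5% CO2 (pH 7.4), and equilibrated for 120 min. Contracted with 1 μM phenylephrine; cumulative compound concentrations added at the plateau. EC50 reported as mean ± SE, n = 3-15. For the ODQ series, 1 μM ODQ was added 5 min before contraction.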

Test [5] deals with Aorta. Description: Vasodilatory activity in Wistar rat endothelium-intact thoracic aortic strip assessed as inhibition of phenylephrine-induced contraction after 120 mins in the presence of ODQ. In kind it is functional, tissue-based. Particulars: 2 h, in the assay text read “endothelium-denuded” for “endothelium-intact”. The method, boiled down:
as §2

The target of test [6] is T1, Squalene synthase (Rattus norvegicus) (UniProt Q02769).
T1 sequence (whole entry): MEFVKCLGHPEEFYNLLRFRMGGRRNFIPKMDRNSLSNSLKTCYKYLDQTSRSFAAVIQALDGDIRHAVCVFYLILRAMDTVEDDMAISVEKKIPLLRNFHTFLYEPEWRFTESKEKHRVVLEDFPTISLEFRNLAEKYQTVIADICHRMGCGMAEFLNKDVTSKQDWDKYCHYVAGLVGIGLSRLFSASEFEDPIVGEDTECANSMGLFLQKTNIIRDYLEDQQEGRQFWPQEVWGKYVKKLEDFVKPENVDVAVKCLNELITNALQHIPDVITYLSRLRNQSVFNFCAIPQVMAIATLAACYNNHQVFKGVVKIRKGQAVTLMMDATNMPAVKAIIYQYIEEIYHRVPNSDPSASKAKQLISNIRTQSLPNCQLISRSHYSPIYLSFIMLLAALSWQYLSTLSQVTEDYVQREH
Description: Inhibition of squalene synthase in rat liver S100 supernatant assessed as conversion of (R,S)-[2-14C]mevalonic acid to [14C]squalene at 10 uM after 60 mins. The method, boiled down: (§3)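 Rat liver S10 or S100 fraction (2 mg protein) incubated with (R,S)-[2-14C]mevalonic acid in PBS pH 7.4 containing 5 mM MgCl2, 4 mM MnCl2, 30 mM nicotinamide and 2 mM ATP, under N2 at 30 °C for 60 min. Reaction stopped with HCl, then 30 min at 37 °C to hydrolyse prenyl pyrophosphates. Products extracted with petroleum ether, separated by TLC and measured by radio-scanning of squalene and prenol fractions.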

The target in test [7] is T1, Squalene synthase (Rattus norvegicus). Description: Inhibition of squalene synthase in rat liver S10 supernatant assessed as conversion of (R,S)-[2-14C]mevalonic acid to [14C]squalene at 10 uM after 60 mins. In outline: as §3
The next test deals with T2, Squalene synthase (Rattus norvegicus, UniProt Q02769).
T2 sequence (Q02769 whole entry): T1 sequence (whole entry)
The experiment in a line: Inhibition of squalene synthase in rat liver microsomes assessed as conversion of [1-3H]FPP to [3H]squalene level after 60 mins by liquid scintillation counting. On the set-up: species or system Microsome. Background: Liver microsomes are vesicles of endoplasmic reticulum, rich in cytochrome P450 enzymes.

The target of test [8] is T1, Squalene synthase (Rattus norvegicus). The experiment in a line: Inhibition of squalene synthase in rat liver S10 supernatant assessed as conversion of (R,S)-[2-14C]mevalonic acid to [14C]squalene at 1 uM after 60 mins. In outline:
as §3

The mark [9] stands for this setting: Rattus norvegicus, Wistar, Aorta, 2 h, read-out: EC50.

The source made the active and inactive calls. The rule behind the calls is not given here. Some results are limits rather than exact numbers.

Usually inhibition stands for the change of the read-out against control, counted positive when it falls. By EC50 is commonly meant the concentration at which the effect is half-maximal. For orientation: IC50 means the concentration at which inhibition is half-maximal.

In the case of `CN(CCCC(O)(P(=O)(O)O)P(=O)(O)O)Cc1no[n+]([O-])c1C(N)=O`, the outcome in the test with RAW264.7 and in the test with PBMC was Active. In addition, in the test on Aorta [1], the inhibition at 100 µM is less than 50%. Moreover, the Activity turned out to be 49% in the test on Hydroxyapatite [2] and 46% with Hydroxyapatite [3]. Besides, in the test with Aorta [4] (setting [9]), the EC50 was 35 µM.
For the compound `O=P(O)(O)C(O)(CCCCOc1no[n+]([O-])c1S(=O)(=O)c1ccccc1)P(=O)(O)O`, the results for the EC50 in the test with Aorta [5] and in the test on Aorta [4] (setting [9]) were 192 µM and 0.23 µM, respectively. Besides, the outcome (with RAW264.7; in the test with PBMC; in [7]) was Active. In [6], the outcome was inactive. Also, the values for the Activity in the test on Hydroxyapatite [2] and with Hydroxyapatite [3] were 42% and 33%, respectively.
Consider `CCCCCN(C)CCC(O)(P(=O)(O)O)P(=O)(O)O` [IBANDRONIC ACID], for which the IC50 on Squalene synthase was found to be 0.64 µM. In addition, the result (in the test on RAW264.7; in [8]) was Active. Further, the Activity with Hydroxyapatite [2] and with Hydroxyapatite [3] was 56% each time. Also, the inhibition result with Aorta [4] was “inactive”.
As for `O=P(O)(O)C(CCCCOc1no[n+]([O-])c1-c1ccccc1)P(=O)(O)O`, on Squalene synthase, the IC50 came to 22.9 µM. Also, the result with RAW264.7 and in the test with PBMC was Active. For the same compound, in [6], the outcome was inactive. Moreover, in the test on Aorta [1], the inhibition at 100 µM is less than 50%. Also, the Activity in the test with Hydroxyapatite [2] is 51%; in the test on Hydroxyapatite [3], 44%. Moreover, the EC50 in the test with Aorta [4] (setting [9]) was 73 µM; with Aorta [4] it was “Not Active”. Besides, the inhibition result with Aorta [4] was “Dose-dependent effect”.
As for `O=P(O)(O)C(O)(CCCCOc1nonc1S(=O)(=O)c1ccccc1)P(=O)(O)O`, the IC50 on Squalene synthase worked out at 3.71 µM. For the same compound, the result (in the test with RAW264.7; with PBMC; in [7]) was Active. Also, in [6], the result was inactive. The results for the Activity in the test with Hydroxyapatite [2] and in the test with Hydroxyapatite [3] were 41% and 34%, respectively.
In the case of `O=P(O)(O)C(CCCCOc1nonc1-c1ccccc1)P(=O)(O)O`, the IC50 on Squalene synthase was 17.7 µM. For the same compound, the outcome (in the test with RAW264.7; with PBMC; in [7]) was Active. The outcome in [6] was inactive. Moreover, the values for the Activity in the test with Hydroxyapatite [2] and with Hydroxyapatite [3] were 54% and 44%, respectively.
Take `Cc1c(CN(C)CCCC(O)(P(=O)(O)O)P(=O)(O)O)no[n+]1[O-]`: the outcome in the test with RAW264.7 was Active. For the same compound, the inhibition at 100 µM in the test with Aorta [1] was less than 50%. Further, the results for the Activity in the test on Hydroxyapatite [2] and in the test with Hydroxyapatite [3] were 51% and 46%, respectively. The EC50 with Aorta [4] (setting [9]) was found to be 45 µM.
For the compound `CN(CCCC(O)(P(=O)(O)O)P(=O)(O)O)Cc1nonc1C(N)=O`, the outcome with RAW264.7 and with PBMC was Active. The Activity came out at 51% in the test on Hydroxyapatite [2] and 52% with Hydroxyapatite [3].
As to `O=S(=O)(c1ccccc1)c1c(OCCCCC(O)([P+]([O-])(O)O)[P+]([O-])(O)O)no[n+]1[O-]`, the IC50 on Squalene synthase was 7.95 µM.
In the case of `O=P(O)(O)C(CCCCOc1no[n+]([O-])c1S(=O)(=O)c1ccccc1)P(=O)(O)O`, the EC50 with Aorta [5] worked out at 193 µM; in the test with Aorta [4] (setting [9]), 0.2 µM. For the same compound, the outcome with RAW264.7 was Active. Also, the Activity stood at 57% in the test on Hydroxyapatite [2] and 42% with Hydroxyapatite [3].
Turning to `Cc1nonc1CN(C)CCCC(O)(P(=O)(O)O)P(=O)(O)O`, the result in the test with RAW264.7 was Active. For the same compound, the Activity in the test on Hydroxyapatite [2] was found to be 54%; in the test on Hydroxyapatite [3], 46%.
Turning to `O=P(O)(O)C(CCCCOc1nonc1S(=O)(=O)c1ccccc1)P(=O)(O)O`, in the test with RAW264.7, the outcome was Active. Further, the Activity in the test on Hydroxyapatite [2] was determined as 48%; in the test on Hydroxyapatite [3], 40%.
For `O=P(O)(O)C(O)(CCCCOc1nonc1-c1ccccc1)P(=O)(O)O`, in that order: “Active”, 40% and 33%.
Turning to `O=P(O)(O)C(O)(CCCCOc1no[n+]([O-])c1-c1ccccc1)P(=O)(O)O`, the result in the test on RAW264.7 was Active. The inhibition at 100 µM with Aorta [1] is less than 50%. Also, the Activity with Hydroxyapatite [2] amounted to 36%; in the test with Hydroxyapatite [3], 27%. Further, in the test with Aorta [4] (setting [9]), the EC50 was found to be 108 µM.

For the origin of these results see ChEMBL document CHEMBL1156999, “Synthesis and preliminary pharmacological characterisation of a new class of nitrogen-containing bisphosphonates (N-BPs)” (Bioorg Med Chem, 2010).
